# Assay results reported in PubChem BioAssay AID624038 (The Scripps Research Institute Molecular Screening Center, 2012).
# Among all 360,000 compounds or so, about 1,100 (0.31%) were called active.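 How the source made its calls: active means activation above the run cutoff, the mean activation of all test compounds plus 3 SD (cut at about 18% in these data); inactive means the rest.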 The sample as a whole holds a higher share of actives than the screen did.
# Target: Muscarinic acetylcholine receptor M5 (Homo sapiens) (UniProt P08912)
# Assay: CHRM5 PAMs potentiating acetylcholine calcium signal – CHO-K1 cells, Fluo-8 calcium fluorescence, primary screen (AID 624038)
# Conditions: CHO-K1 hM5, Fluo-8 calcium, ACh EC20 PAM; at 3 µM; stronger effect = higher value; 0% = ACh EC20, 100% = ACh EC100
# Procedure, shortened: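 System: CHO-K1 cell line with stable human muscarinic M5 receptor expression | Also added: EC20 acetylcholine as agonist stimulus | Compound: One concentration, 3 µM final (nominal) | Timing: Fluo-8 loading 80 min at 37 °C plus 30 min room temperature | Measured by: Fluo-8 calcium dye fluorescence, kinetic read | Read-out basis: % activation, ACh-normalized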
# Chain of Muscarinic acetylcholine receptor M5 (Homo sapiens) (P08912 whole entry, looked up): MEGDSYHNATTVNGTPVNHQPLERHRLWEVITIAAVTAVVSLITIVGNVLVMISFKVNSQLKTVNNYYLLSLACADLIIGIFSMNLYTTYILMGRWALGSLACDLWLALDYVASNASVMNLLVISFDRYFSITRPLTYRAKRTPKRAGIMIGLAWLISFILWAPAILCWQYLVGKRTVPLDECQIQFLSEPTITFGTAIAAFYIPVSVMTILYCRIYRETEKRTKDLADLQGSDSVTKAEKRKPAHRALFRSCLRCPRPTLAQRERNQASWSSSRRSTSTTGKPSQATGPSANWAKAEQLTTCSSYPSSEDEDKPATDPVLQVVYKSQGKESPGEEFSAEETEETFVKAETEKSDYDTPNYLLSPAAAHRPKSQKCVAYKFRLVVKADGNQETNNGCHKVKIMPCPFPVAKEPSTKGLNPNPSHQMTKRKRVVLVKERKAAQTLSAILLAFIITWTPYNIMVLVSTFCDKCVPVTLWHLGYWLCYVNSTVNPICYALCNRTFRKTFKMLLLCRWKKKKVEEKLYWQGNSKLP
row,SMILES,activation
1,O=C(Nc1cccc(C(=O)O)c1)/C(=C\c1ccccc1)NC(=O)c1ccc(Br)o1,-2.27% (inactive)
2,COC(c1ccccc1)c1nnc(CCC(=O)N2CCN(CCOc3ccccc3)CC2)o1 (configuration not stated),20% (active)
3,O=C1COc2ccc(C(=O)COC(=O)c3ccccc3Cl)cc2N1,-8.98% (inactive)
4,COc1cccc(N(CC(=O)NC2CCCCCC2)S(=O)(=O)c2ccccc2)c1,-3.45% (inactive)
5,O=C(CC1(O)C(=O)N(CN2CCOCC2)c2ccccc21)c1ccccc1 (configuration not stated),37.4% (active)
6,Cc1ccccc1N(C(=O)CNC(=O)c1cccs1)C(C(=O)NC1CCCC1)c1ccncc1 (configuration not stated),5.18% (inactive)
7,COc1ccc(CN(C(=O)c2cccs2)c2nccs2)cc1OC,-13.5% (inactive)
8,OCC[C@H]1C[C@H](O)[C@@H](O)[C@]2(CCCCO2)O1,19.8% (active)
9,Cc1cc(C)n(-c2ccc3nncn3n2)n1,0.99% (inactive)
10,C[C@H]1COC(=O)[C@H](CC(=O)OC(C)(C)C)C/C=C\C[C@@H](CC(=O)N[C@H](CO)Cc2ccccc2)C(=O)N1,20.5% (active)
11,O=S(=O)(NCCc1ccccc1)c1ccccc1,20.4% (active)
12,C[C@H]1CC[C@]2(O[C@@H](CCO)C[C@@H](O)[C@@H]2O)O1,5.16% (inactive)
13,CSCC(=O)N1CCCC(C(=O)c2cc(F)ccc2F)C1 (configuration not stated),-4.39% (inactive)
14,CC(C)(C)n1nc(Cc2cccc3ccccc23)c(C#N)c1N,-3.53% (inactive)
15,CN(Cc1ccccc1)C(=O)C(=O)c1cn(CC(=O)N2CCCC2)c2ccccc12,-2.13% (inactive)
16,CC(=O)NC(c1ccccc1)c1nc(-c2cccc(C(C)C)c2)cs1 (configuration not stated),-1.15% (inactive)
17,CCOc1ccc(OCc2cccc(C(=O)N(CC)CC)c2)cc1,-1.6% (inactive)
18,CCOC(=O)c1cnc2c(c(C)nn2CC)c1Cl,0.72% (inactive)
19,CCOC(=O)C1=C(C)OC(N)=C(C#N)C1c1cncc(-c2ccc(F)cc2)c1 (configuration not stated),-7.72% (inactive)
20,CC1(C)CC(=O)C(C=NCCN2CCN(C(=S)Nc3cccc(Cl)c3)CC2)=C(O)C1,0.98% (inactive)
21,Nc1c(-c2ccc(F)cc2)cnn1C1CCS(=O)(=O)C1 (configuration not stated),0.13% (inactive)
22,COCCNC(=O)C1CCN(C(=O)C2CC(=O)N(c3ccc(C)cc3)C2)CC1 (configuration not stated),19.9% (active)
23,Cc1nc2sc(C(c3ccco3)N3CCC4(CC3)OCCO4)c(O)n2n1 (configuration not stated),5.68% (inactive)

row,SMILES,activation
1,CCSc1nc2sc3c(c2c(=O)n1-c1ccc(C)cc1)CCN(C)C3,-1.06% (inactive)
2,COc1ccc(NS(=O)(=O)c2ccc(C)c(C(=O)N(C)Cc3ccc(OC)cc3OC)c2)cc1,-3.1% (inactive)
3,COc1ccc(Br)cc1CN1CCN(C(=O)c2cccc(OC)c2OC)CC1,2.23% (inactive)
4,O=C(COC(=O)CNC(=O)c1ccccc1F)NCC(F)(F)F,16.4% (inactive)
5,Cc1cc(C)n(Cc2cnc(N3CCOCC3)s2)n1,-0.72% (inactive)
6,COc1ccccc1C(=O)Nc1ccc(OCC(=O)N2CCCCC2)cc1,1% (inactive)
7,COc1ccc(C2=NN(C(=O)CSc3nnnn3C)C(c3ccco3)C2)cc1 (configuration not stated),8.48% (inactive)
8,O=C(/C=C/c1c(Cl)cccc1Cl)NCc1ccccc1,0.05% (inactive)
9,O=C(CSc1nc2ncccc2[nH]1)Nc1ccc2c(c1)OCCO2,-2.19% (inactive)
10,COc1ccc(C(C(=O)NCC2CCCO2)N(C(=O)Cn2nnc3ccccc32)c2ccc(NC(C)=O)cc2)cc1OC (configuration not stated),5.16% (inactive)
11,COc1ccc(OC)c(S(=O)(=O)Nc2c(C)nn(C)c2C)c1,18.8% (active)
12,CCN(CCn1cccn1)C(=O)CC1C(=O)NCCN1Cc1cccc(OC)c1OC (configuration not stated),-1.21% (inactive)
13,CCOC(=O)c1c(NC(=O)c2cccs2)sc(C)c1C,27.8% (active)
14,CC(C)Cn1c(=O)c2ccccc2n2c(CCC(=O)NCc3ccccn3)nnc12,-4.54% (inactive)
15,Cc1ccc(S(=O)(=O)NNC(=O)/C=C/c2cccc(F)c2)cc1,-0.46% (inactive)
16,CCC1=[N+]([O-])C(C)(/C(C)=N\O)N(O)C1(C)C (configuration not stated),3.88% (inactive)
17,Cc1ccc(NC(=O)N2CCSc3ccccc32)cc1,-6.2% (inactive)
18,CN(C)c1ccc(NC(=S)N(CCc2ccccc2)C2CC(=O)N(c3c(Cl)cccc3Cl)C2=O)cc1 (configuration not stated),8.56% (inactive)
19,Cc1cc(C)c(OCCN2CC(C)OC(C)C2)c(Br)c1 (configuration not stated),23.1% (active)
20,CCC1CCCCN1CCNC(=O)c1[nH]c(C)c(C(C)=O)c1C (configuration not stated),20.7% (active)
21,Cc1cccn2c(=O)c3cc(C#N)c(=O)n(CCCN4CCOCC4)c3nc12,-0.36% (inactive)
22,CCN(CC)c1ccc(C2C3CCCCC3(O)CCN2CC(=O)Nc2ccccc2)cc1 (configuration not stated),-6.54% (inactive)
23,CCC(C(=O)N1CCN(S(=O)(=O)c2sc(C(=O)O)c(C)c2C(=O)O)CC1)c1ccccc1 (configuration not stated),5.73% (inactive)

row,SMILES,activation
1,CCCCNC(=O)N(O)C1N(/N=C/c2ccccc2O)C(=S)SC1(C)C (configuration not stated),-0.6% (inactive)
2,Cc1ccc(C(C)(C)C)c(OCCCCN2CCCC2)c1,-4.25% (inactive)
3,COc1ccc(OC)c(S(=O)(=O)Nc2ccccc2F)c1,-7.66% (inactive)
4,COc1cccc(N(CC(=O)N2CCc3ccccc3C2)S(C)(=O)=O)c1,-6.56% (inactive)
5,C[C@H](NC(=O)c1[nH]cnc1C(=O)Nc1nccs1)c1ccccc1,6.95% (inactive)
6,CCc1ccc(NC(=O)C(=O)N/N=C(\C)CC(=O)NCCOC)cc1,3.15% (inactive)
7,COc1ccc(NC(=O)CC(NC(C)c2ccccc2)C(=O)O)cc1 (configuration not stated),-1.9% (inactive)
8,CCCCn1c(N)c(N(CCC(C)C)C(=O)CC2OC(=O)c3ccccc32)c(=O)[nH]c1=O (configuration not stated),-2.77% (inactive)
9,COc1ccc(NC(=O)CNC(=O)Cn2ccc3ccccc3c2=O)c(OC)c1,0.07% (inactive)
10,COc1cc(Cn2c3ccc(NC(=O)CC(C)c4ccccc4)cc3c(=O)n2C)ccc1F (configuration not stated),-5.77% (inactive)
11,Cc1cccn2c(=O)c3cc(C(=O)NCCN4CCOCC4)c(=N)n(Cc4cccnc4)c3nc12,28.1% (active)
12,Cc1cccc(-n2nc3c(c2NC(=O)c2cc4ccccc4o2)CS(=O)(=O)C3)c1,0.74% (inactive)
13,CC(NC(=O)C(=O)Nc1nccs1)c1ccccc1 (configuration not stated),20.9% (active)
14,CCOc1cc(C(C(=O)NCC2CCCO2)N(C(=O)Cn2nnc3ccccc32)c2cccc(OC)c2)ccc1O (configuration not stated),19% (active)
15,CCC1CCCCN1CCNS(=O)(=O)c1ccc2c(c1)CCN2C(C)=O (configuration not stated),2.47% (inactive)
16,CC1(C(=O)NS(=O)(=O)c2ccc(Cl)cc2)CCN1C(=O)CC1CCCC1 (configuration not stated),0.43% (inactive)
17,O=C(NNS(=O)(=O)c1ccc(F)cc1)c1cnccn1,-12.5% (inactive)
18,CCN(CC)C(=O)CSc1nnc(CNc2ccc(F)cc2)n1Cc1ccco1,26.3% (active)
19,COc1ccc(COC(=O)N/N=C(\C)CC(=O)Nc2ccc(Cl)cc2)cc1,-3.42% (inactive)
20,COC(=O)c1sc(SC)c(S(=O)(=O)C(C)C)c1N/N=C(\C#N)S(=O)(=O)c1ccccn1,3.1% (inactive)
21,CCN(Cc1ccccc1)C(=O)Cc1ccc(OC)c(S(=O)(=O)N2CCOCC2)c1,0.97% (inactive)
22,Cc1nn(Cc2ccc(F)cc2)c(C)c1NC(=O)c1cccnc1Cl,24.4% (active)
23,CC(=O)Nc1ccc(S(=O)(=O)NCCc2ccccc2)cc1,-2.74% (inactive)

row,SMILES,activation
1,CCOC(=O)c1ccc2c(c1)nc(SCC(=O)NC(C)C)n2CC,0.07% (inactive)
2,Cc1noc(/C=C/c2ccco2)c1S(=O)(=O)N1CCC(C(=O)N2CCc3ccccc32)CC1,-9.2% (inactive)
3,Cc1ccc(C(c2sc3nc(C)nn3c2O)N2CCN(c3ccc(F)cc3)CC2)cc1 (configuration not stated),42.2% (active)
4,Cc1ccc(NC(=O)Cn2cnc3c(OCc4ccccc4)ncnc32)cc1C,1.1% (inactive)
5,CCOc1ccc(C(=O)NC2CCN(S(=O)(=O)CC)CC2)cc1,11.7% (inactive)
6,Cc1ccc2oc(=O)c3cnn(CC(=O)N4CCN(c5ccccn5)CC4)c3c2c1,-15.1% (inactive)
7,Cn1nccc1NC(=O)CC(CC(=O)O)c1ccccc1 (configuration not stated),-3.88% (inactive)
8,COc1ccc2c(-c3ccccc3)cc(SCC(=O)N(C)C3CCS(=O)(=O)C3)nc2c1 (configuration not stated),-0.41% (inactive)
9,C[C@@H]1CC[C@]2(O[C@@H](CCO)C[C@H](O)[C@H]2O)O1,3.31% (inactive)
10,COc1ccc(OCC(=O)NCCS(=O)(=O)N2CCN(c3ccc(F)cc3)CC2)cc1,5.36% (inactive)
11,CCc1nnc(NS(=O)(=O)c2ccc(NC(=O)c3cccc(OC(F)(F)C(F)F)c3)cc2)s1,18.4% (active)
12,CCC(=O)c1ccc(OCC(O)CN2CCN(c3cccc(C(F)(F)F)c3)CC2)cc1 (configuration not stated),-10.8% (inactive)
13,CCOC(=O)/C(=N\Nc1ccccc1Cl)N(C)C1CCS(=O)(=O)C1 (configuration not stated),-8.17% (inactive)
14,O=C(CNC(=O)COc1ccccc1)NCCc1ccccn1,-11% (inactive)
15,COc1ccc(N2CCN(CCCNC(=O)C3CCN(S(=O)(=O)N4CCOCC4)CC3)CC2)cc1,-0.18% (inactive)
16,CCN(CC)S(=O)(=O)c1cc([N+](=O)[O-])ccc1N=Nc1c(O)n(C)c2ccccc12,-2.02% (inactive)
17,Cc1cc(N2CCCC2)ccc1NC(=O)COc1ccc(Cl)cc1,-6.11% (inactive)
18,CCOC(=O)[C@H]1Nc2ccc(Cl)cc2[C@@H]2[C@H]1C1CC(c3ccccc31)N2C(=O)OCc1ccccc1 (some centres not stated),-15.8% (inactive)
19,CSc1ncc(C(=O)NCCCc2ccccc2)c(C)n1,-2.95% (inactive)
20,O=C(CCC(=O)n1ncc2ccccc21)NCc1ccccc1Cl,-1.46% (inactive)
21,CC1CN(CCOc2ccccc2[N+](=O)[O-])CC(C)O1 (configuration not stated),8.76% (inactive)
22,COc1ccc(OC)c(S(=O)(=O)NCCC(C)C)c1,3.29% (inactive)
23,O=C(/C=C/c1c(F)cccc1Cl)Nc1nn[nH]n1,-6.11% (inactive)
